# This is a sample that favours compounds with a hit; in the whole collection about 2.3% have one here.
# OXTR potentiate: potentiators of human oxytocin receptor; P30559; CHO-OTR cells, Fluo-8 calcium fluorescence, potentiator mode; 0% = oxytocin EC15, 100% = EC100; activation, % at 3 µM; 320,000 tested, 0.061% active; AID 2445;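 active means activation above that plate's cutoff, the mean activation of tested compounds plus 3 SD, cut at about 6.6% in these data, passing the limit was not always enough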;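 further: 100% uses oxytocin at 75 nM as the full agonist control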
# Target sequence (P30559 whole entry, looked up): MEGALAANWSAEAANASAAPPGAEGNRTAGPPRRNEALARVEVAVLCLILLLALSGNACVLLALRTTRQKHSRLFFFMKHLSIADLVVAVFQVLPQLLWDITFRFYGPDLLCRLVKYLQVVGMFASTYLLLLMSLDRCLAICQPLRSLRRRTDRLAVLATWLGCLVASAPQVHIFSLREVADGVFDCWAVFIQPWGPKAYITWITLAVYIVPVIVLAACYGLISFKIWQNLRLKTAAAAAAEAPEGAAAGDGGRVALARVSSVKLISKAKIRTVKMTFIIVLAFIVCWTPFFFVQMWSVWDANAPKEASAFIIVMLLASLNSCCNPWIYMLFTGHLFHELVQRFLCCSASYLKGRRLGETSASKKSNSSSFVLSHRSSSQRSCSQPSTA
#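 Material: CHO-OTR cells, human receptor; compound dosing: single dose, 3.0 µM nominal final compound concentration; schedule: 6 min compound pre-incubation at room temperature, 100 s kinetic read; measured by: kinetic Fluo-8 calcium fluorescence; read-out basis: % activation vs EC15 and EC100 oxytocin; controls: EC15 oxytocin alone as 0%, 75 nM oxytocin as 100%; replicates: singlicate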
# V1aR counter: counter-screen for oxytocin receptor agonists: human V1a receptor agonists. P37288. CHO-V1R cells, Fluo-8 calcium fluorescence, agonist mode; 0% DMSO, 100% 3 nM vasopressin. activation, % at 3 µM. 320,000 tested, 0.25% active. AID 2797;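 active means activation above the mean activation of all tested compounds plus 3 SD, per screening run, cut at about 20% in these data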;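 further: signal is peak over basal fluorescence ratio across a 100 second FLIPR read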
# OXTR agonist: human OXTR agonism; 320,000 tested, 0.32% active; CHO-OTR cells, Fluo-8 calcium fluorescence; normalized: DMSO 0%, oxytocin 100%; activation, % at 3 µM; P30559;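 active means activation above the mean of all tested compounds plus 3 SD, cutoff set per screening run, cut at about 20% in these data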;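 further: peak over basal fluorescence ratio from a 100 s FLIPR kinetic read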
# TAAR1 ag: agonists of human TAAR1; Q96RJ0; CHO RD-HGA16 TAAR1, Fluo-8 calcium fluorescence; vehicle wells 0%, saturating PEA agonist 100%; activation, % at 3 µM; 360,000 tested, 0.99% active; AID 624467;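 active means activation above the mean activation of all test compounds in the run plus 3 SD, cut at about 38% in these data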
# Target sequence (Q96RJ0 whole entry, looked up): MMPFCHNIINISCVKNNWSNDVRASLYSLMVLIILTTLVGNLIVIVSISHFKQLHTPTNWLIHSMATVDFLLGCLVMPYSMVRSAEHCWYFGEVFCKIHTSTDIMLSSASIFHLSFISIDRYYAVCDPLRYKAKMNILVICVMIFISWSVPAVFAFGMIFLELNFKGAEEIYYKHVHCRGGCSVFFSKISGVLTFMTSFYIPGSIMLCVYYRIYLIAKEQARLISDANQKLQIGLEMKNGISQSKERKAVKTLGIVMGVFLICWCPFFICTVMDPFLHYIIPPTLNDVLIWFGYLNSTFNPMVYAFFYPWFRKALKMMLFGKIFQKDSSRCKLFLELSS
#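 System: CHO-derived RD-HGA16 cells with stable Gα16 and human TAAR1. Times: 17-24 h plating, Fluo-8 75 min 37 °C, 30 min RT. Measured by: calcium-sensitive Fluo-8 signal, excitation 470-495, emission 515-575 nm. Read-out basis: % activation relative to PEA EC100 response. Control set: DMSO and PEA EC100. Repeats: no replicates (n 1).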
# TAAR1 antag: human TAAR1 antagonism; Q96RJ0; CHO RD-HGA16 TAAR1, Fluo-8 calcium fluorescence, antagonist; inhibition, % at 3 µM; 360,000 tested, 1.5% active;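 active means inhibition above a per-plate cutoff, the mean inhibition of test compounds on that plate plus 3 SD, cut at about 49% in these data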;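 further: 0% = DMSO plus EC80 beta-PEA response and 100% = DMSO alone without agonist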
#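 Assay system: CHO-derived RD-HGA16 cells stably expressing human TAAR1 plus Gα16. Timing: 140 s kinetic read after compound, 140 s after agonist. Technique: kinetic Fluo-8 calcium fluorescence measurement. Measure: % inhibition of agonist calcium response.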
# nonsel antag count: nonselective antagonist in TAAR1 antagonist counter-screen; shares compounds with TAAR1 antag; counterscreen cell line, calcium fluorescence, antagonist mode; inhibition, % at 3 µM; 2,400 tested, 77% active; in the data active means inhibition above about 22%;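 further: CHO-Ga16 host cells stimulated with ATP at an EC80 level; 0% = agonist EC80 plus vehicle and 100% = vehicle without agonist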
# TAAR1 ant conf: human TAAR1 antagonism, confirmed; shares compounds with TAAR1 antag; inhibition, % at 3 µM; TAAR1-expressing cells, fluorescence antagonist read-out; 2,400 tested, 40% active; in the data active means inhibition above about 49%;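 further: CHO-Ga16 host cells challenged with agonist PEA near its EC80; 0% = agonist at EC80 plus vehicle and 100% = vehicle with no agonist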
# Ga16 nonsel ag: counter-screen for TAAR1 antagonists: nonselective Ga16 agonists | activation, % at 3 µM | 2,400 tested, 18% active | AID 651953 | shares compounds with TAAR1 antag | Ga16-expressing cells, calcium fluorescence, agonist counterscreen; in the data active means activation above about 12%;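 further: 0% = vehicle wells and 100% = saturating stimulus response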
# TAAR1 ag counter: TAAR1 agonism, antagonist counter-screen; 2,400 tested, 2% active; shares compounds with TAAR1 antag; hTAAR1 cell line, fluorescence activation, agonist mode; activation, % at 3 µM; in the data active means activation above about 37%;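 further: CHO cells stably expressing TAAR1 with calcium dye readout; 0% = DMSO vehicle and 100% = full agonist response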
# An asterisk follows results filed as active; / = not tested or not shown.
SMILES,OXTR potentiate,V1aR counter,OXTR agonist,TAAR1 ag,TAAR1 antag,nonsel antag count,TAAR1 ant conf,Ga16 nonsel ag,TAAR1 ag counter
Nc1ccccc1N=c1ssnc1Cl,/,/,/,2,-26,/,/,/,/
O=C(O)c1cccc(C(=O)c2cccc3ccccc23)c1,0,0,-1,-2,-16,/,/,/,/
CC(=O)Nc1cccc(NC(=O)/C=C/c2ccc(S(=O)(=O)N3CCOCC3)cc2)c1,-2,2,1,2,2,/,/,/,/
CCOC(=O)c1c(NC(=O)COc2ccccc2C#N)sc2c1CC(C)(C)NC2(C)C,-12,2,5,22,74*,28*,46,14*,16
COc1ccc(C(=O)Nc2nc(CC(=O)NCc3c(F)cccc3F)cs2)cc1,/,/,/,13,71*,25*,50*,14*,12
COc1cc(-c2nc(C(=O)NCC3CCCO3)cc3c2[nH]c2ccccc23)cc(OC)c1OC (stereo not given),-5,0,0,6,61*,28*,40,6,4
O=C(c1cnn2c(C(F)(F)F)cc(-c3cccs3)nc12)N1CCN(Cc2ccccc2)CC1,-14,-2,-2,4,59*,20,38,4,4
CCCCCCSc1cc(-c2nc3cc(C)ccn3c2NCCCC)ccc1OC,-2,0,-1,2,16,/,/,/,/
O=C(O)c1ccc(NS(=O)(=O)Cc2ccc(Cl)c(Cl)c2)cc1,/,/,/,2,6,/,/,/,/
CC(C)(C)NC(=O)CSc1nc2ccc(NC(=O)CSc3nnnn3Cc3ccccc3)cc2s1,-19,8,3,15,49*,36*,26,10,5
c1ccc(CCNc2nc(-c3ccncc3)nc3ccccc23)cc1,-9,-1,-3,2,67*,27*,41,8,4
CCOc1ccc(OCC)c(NC(=O)Nc2ccc3c(c2)N(C)C(=O)CS3)c1,0,2,-2,4,56*,22*,28,5,0
CCCCNC(=S)NNC(=O)CCn1cc(C)cn1,-1,1,0,12,-22,/,/,/,/
COC(=O)c1ccccc1NC(=S)N(Cc1ccc2c(c1)OCO2)Cc1cc2cc(OC)ccc2[nH]c1=O,-1,1,1,3,53*,15,27,6,9
Cc1cccc(N2CCN(C(=O)c3nn(C)c4c3CS(=O)(=O)c3ccccc3-4)CC2C)c1 (stereo not given),-6,3,1,15,53*,31*,44,10,9
O=C(COc1ccccc1)Nc1ccccc1C(=O)NC1CC1,-8,0,-1,3,0,/,/,/,/
COc1ccc(-c2cc(C(=O)N3CCN(c4ncccn4)CC3)c3ccccc3n2)cc1,-4,3,-2,35,52*,29*,48,10,8
CCOC(=O)C1=C(COC(=O)/C=C/c2ccc(OCC)c(OC)c2)NC(=O)NC1C (stereo not given),-13,-1,-2,3,10,/,/,/,/
CC1=C(CC[C@@H](C)CO)OC2CC3C4CCC5CC(O)CCC5(C)C4CC(=O)C3(C)C12 (stereo not given in full),-9,1,4,17,76*,29*,52*,11,19
O=C(CCNC(=O)c1ccc(Cl)cc1)Nc1cc(C(F)(F)F)ccc1N1CCOCC1,/,/,/,0,7,/,/,/,/
Cc1ccc(NS(=O)(=O)c2ccc3c(c2)n(C)c(=O)n3C)cc1C,-16,9,12,11,17,/,/,/,/
C=CCOc1ccc(/C=C/C(=O)OCc2csc(CC(=O)Nc3ccccc3C)n2)cc1,-9,6,6,4,66*,38*,52*,8,7
COc1ccc(NC(=O)c2ccc3ccccc3c2)cc1NS(=O)(=O)c1ccc(F)cc1,-6,0,-1,1,7,/,/,/,/
Cc1ccc(C2c3[nH]c4ccccc4c3C[C@H]3C(=O)N(c4ccccc4C(=O)NCCCN4CCOCC4)C(=O)N23)cc1 (stereo not given in full),-7,3,3,10,53*,26*,32,5,5
COc1ccc(-c2cc(C(=O)NCCCN3CCCC3=O)c3ccccc3n2)cc1,7,0,0,10,50*,20,33,7,3
SMILES,OXTR potentiate,V1aR counter,OXTR agonist,TAAR1 ag,TAAR1 antag,nonsel antag count,TAAR1 ant conf,Ga16 nonsel ag,TAAR1 ag counter
O=C(NCc1ccccc1)C(c1cccnc1)N(C(=O)c1ccccn1)c1ccccc1F (stereo not given),-2,0,1,0,4,/,/,/,/
OC[C@@H]1CN(Cc2ccc(F)cc2)C[C@H](n2cnc3c(N4CCN(c5ccccc5)CC4)ncnc32)O1,/,/,/,10,64*,36*,55*,18*,20
COc1cc(/C=C/C(=O)OCC(=O)Nc2ccc3c(c2)OCCO3)ccc1O,6,1,-1,6,-6,/,/,/,/
CCCCNc1nc(N(C)c2ccccc2)nc(-n2ccnc2)n1,-1,-1,-2,17,50*,3,-5,0,0
COc1ccc(-c2nn(-c3ccccc3)cc2C2CC(c3cccs3)=NN2C(=O)CCCC(=O)O)cc1 (stereo not given),-12,7,8,8,1,/,/,/,/
COc1ccc(N2CCN(C(=O)c3cc4c(C)nc5ccccc5c4o3)CC2)cc1,-15,5,3,4,62*,37*,51*,12*,10
COc1ccc(N(CC(=O)Nc2ccc3c(c2)OCCO3)S(=O)(=O)c2c(C)nn(C)c2C)cc1,-25,0,0,2,-2,/,/,/,/
COc1ccccc1N1CCN(C(=O)C2CCN(S(=O)(=O)c3ccc4c(c3)CC(C)N4C(C)=O)CC2)CC1 (stereo not given),-11,8,5,10,24,/,/,/,/
COc1cc(OC)c(OC)cc1CN1CCC(O)CC1,-14,5,0,1,-10,/,/,/,/
CCCS(=O)(=O)c1c(S(=O)(=O)CCC)c2c3ccccc3ccn2c1C(=O)OC,-9,0,-3,9,49*,16,32,6,4
C/C(=N\OCc1nc2ccccc2c(=O)n1/N=C/c1cc([N+](=O)[O-])ccc1O)c1ccccc1,-8,13,9,9,64*,31*,47,8,5
CC(C)(C)OC(=O)N1CCC(C(=O)Nc2cccc(C(=O)NCCCCc3ccccc3)c2)CC1,/,/,/,16,66*,37*,44,13*,12
COc1cccc(N2CCN(C(=O)CCCCCNc3nc(=S)[nH]c4ccccc34)CC2)c1,-11,0,-3,11,59*,19,37,8,11

# Screening results deposited in PubChem BioAssay by The Scripps Research Institute Molecular Screening Center.
